Results: ChEMBL document CHEMBL3822407, “Design, synthesis and antiproliferative activity of novel 5-nitropyrimidine-2,4-diamine derivatives bearing alkyl acetate moiety” (Eur J Med Chem, 2016)
Converted amounts (≈) assume the structure as drawn.

How the values were obtained:
[1] = tested on: HepG2; assay: Antiproliferative activity against human HepG2 cells after 48 hrs by MTT assay; assay type: functional, cell-based; details: HepG2, 48 h
Summary of the method: (§1)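 Cells kept in DMEM with 10% FBS and plated at 5 × 10³ per well, then allowed 24 h to attach at 37 °C. Compounds were dissolved as 20 mM DMSO stocks, diluted in medium to a range of concentrations, and applied for 48 h at 37 °C under 5% CO2, with 0.1% DMSO as control. MTT was added for 4 h, formazan dissolved in DMSO, and A570 read. IC50 is the mean of three independent experiments run in quadruplicate.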

[2] = tested on: MCF7; assay: Antiproliferative activity against human MCF7 cells after 48 hrs by MTT assay; assay type: functional, cell-based; details: MCF7, 48 h; summary of the method: as §1
[3] = tested on: A549; assay: Antiproliferative activity against human A549 cells after 48 hrs by MTT assay; assay type: functional, cell-based; details: A549, 48 h; summary of the method: as §1
[4] = tested on: MDA-MB-231; assay: Antiproliferative activity against human MDA-MB-231 cells after 48 hrs by MTT assay; assay type: functional, cell-based; details: MDA-MB-231, 48 h; summary of the method: as §1
[5] = tested on: HepG2; assay: Cell cycle arrest in human HepG2 cells assessed as accumulation at G0/G1 phase at 1 uM after 48 hrs by propidium iodide staining based flow cytometry (reference value: 44.28%); assay type: functional
Summary of the method: (§2)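 HepG2 cells grown to about 70% confluence and exposed to […] of compound for 48 h. Cells were then trypsinized, washed in PBS and fixed overnight in ice-cold 70% ethanol. They were treated with RNase (50, final) at 37 °C for 30 min, stained with propidium iodide (50, final), and phase distribution was measured by flow cytometry.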

[6] = tested on: HepG2; assay: Cell cycle arrest in human HepG2 cells assessed as accumulation at S phase at 5 uM after 48 hrs by propidium iodide staining based flow cytometry (reference value: 28.95%); assay type: functional; summary of the method: as §2
[7] = tested on: HepG2; assay: Cell cycle arrest in human HepG2 cells assessed as accumulation at G2/M phase at 5 uM after 48 hrs by propidium iodide staining based flow cytometry (reference value: 21.54%); assay type: functional; summary of the method: as §2
[8] = tested on: HepG2; assay: Cell cycle arrest in human HepG2 cells assessed as accumulation at G0/G1 phase at 5 uM after 48 hrs by propidium iodide staining based flow cytometry (reference value: 44.28%); assay type: functional; summary of the method: as §2
[9] = tested on: HepG2; assay: Cell cycle arrest in human HepG2 cells assessed as accumulation at S phase at 10 uM after 48 hrs by propidium iodide staining based flow cytometry (reference value: 28.95%); assay type: functional; summary of the method: as §2
[10] = Solubility in water at pH 6.4; assay type: physicochemical
[11] = tested on: HepG2; assay: Cell cycle arrest in human HepG2 cells assessed as accumulation at subG1 phase at 10 uM after 48 hrs by propidium iodide staining based flow cytometry (reference value: 2.09%); assay type: functional; summary of the method: as §2
[12] = tested on: HepG2; assay: Cell cycle arrest in human HepG2 cells assessed as accumulation at subG1 phase at 20 uM after 48 hrs by propidium iodide staining based flow cytometry (reference value: 2.09%); assay type: functional; summary of the method: as §2
[13] = tested on: HepG2; assay: Cell cycle arrest in human HepG2 cells assessed as accumulation at S phase at 1 uM after 48 hrs by propidium iodide staining based flow cytometry (reference value: 28.95%); assay type: functional; summary of the method: as §2
[14] = tested on: HepG2; assay: Cell cycle arrest in human HepG2 cells assessed as accumulation at G0/G1 phase at 10 uM after 48 hrs by propidium iodide staining based flow cytometry (reference value: 44.28%); assay type: functional; summary of the method: as §2
[15] = tested on: HepG2; assay: Cell cycle arrest in human HepG2 cells assessed as accumulation at G2/M phase after 48 hrs by propidium iodide staining based flow cytometry; assay type: functional; summary of the method: as §2
[16] = tested on: HepG2; assay: Potency index, ratio of fluorouracil IC50 to compound IC50 for human HepG2 cells; assay type: functional
[17] = tested on: HepG2; assay: Cell cycle arrest in human HepG2 cells assessed as accumulation at subG1 phase at 5 uM after 48 hrs by propidium iodide staining based flow cytometry (reference value: 2.09%); assay type: functional; summary of the method: as §2
[18] = tested on: HepG2; assay: Cell cycle arrest in human HepG2 cells assessed as accumulation at subG1 phase at 1 uM after 48 hrs by propidium iodide staining based flow cytometry (reference value: 2.09%); assay type: functional; summary of the method: as §2
[19] = tested on: HepG2; assay: Cell cycle arrest in human HepG2 cells assessed as accumulation at G0/G1 phase at 20 uM after 48 hrs by propidium iodide staining based flow cytometry (reference value: 44.28%); assay type: functional; summary of the method: as §2
[20] = tested on: HepG2; assay: Cell cycle arrest in human HepG2 cells assessed as accumulation at S phase at 20 uM after 48 hrs by propidium iodide staining based flow cytometry (reference value: 28.95%); assay type: functional; summary of the method: as §2
[21] = tested on: HepG2; assay: Cell cycle arrest in human HepG2 cells assessed as accumulation at G2/M phase at 20 uM after 48 hrs by propidium iodide staining based flow cytometry (reference value: 21.54%); assay type: functional; summary of the method: as §2
[22] = Solubility in water at pH 1; assay type: physicochemical
[23] = tested on: HepG2; assay: Cell cycle arrest in human HepG2 cells assessed as accumulation at G2/M phase at 1 uM after 48 hrs by propidium iodide staining based flow cytometry (reference value: 21.54%); assay type: functional; summary of the method: as §2
[24] = tested on: HepG2; assay: Cell cycle arrest in human HepG2 cells assessed as accumulation at G2/M phase at 10 uM after 48 hrs by propidium iodide staining based flow cytometry (reference value: 21.54%); assay type: functional; summary of the method: as §2

Compound: CCOC(=O)CN(Cc1ccccc1)c1nc(Nc2cc(OC)c(OC)c(OC)c2)ncc1[N+](=O)[O-]
- IC50 [1]: 37.8 µM
- IC50 [2]: > 100 µM
- IC50 [3]: > 100 µM
- IC50 [4]: 40.4 µM

Compound: COC(=O)CN(C)c1nc(Nc2ccccc2)ncc1[N+](=O)[O-]
- IC50 [1]: > 100 µM
- IC50 [2]: > 100 µM
- IC50 [3]: > 100 µM
- IC50 [4]: > 100 µM

Compound: CCOC(=O)CNc1ncc([N+](=O)[O-])c(N(CC(=O)OCC)Cc2ccccc2)n1
- IC50 [1]: 44.5 µM
- IC50 [2]: > 100 µM
- IC50 [3]: > 100 µM
- IC50 [4]: 92.5 µM

Compound: CCOC(=O)CN(Cc1ccccc1)c1nc(Nc2ccccc2)ncc1[N+](=O)[O-]
- IC50 [1]: 44.4 µM
- IC50 [2]: > 100 µM
- IC50 [3]: > 100 µM
- IC50 [4]: > 100 µM

Compound: COC(=O)CN(C)c1nc(Nc2cccc(OC)c2)ncc1[N+](=O)[O-]
- IC50 [1]: 73.4 µM
- IC50 [2]: 93.7 µM
- IC50 [3]: 31.9 µM
- IC50 [4]: 58 µM

Compound: COC(=O)CN(C)c1nc(NCCc2ccccc2)ncc1[N+](=O)[O-]
- IC50 [1]: 86.7 µM
- IC50 [2]: 32.5 µM
- IC50 [3]: 37 µM
- IC50 [4]: 44.8 µM

Compound: COC(=O)CN(C)c1nc(NCc2ccccc2)ncc1[N+](=O)[O-]
- IC50 [1]: > 100 µM
- IC50 [2]: 85.9 µM
- IC50 [3]: 79.4 µM
- IC50 [4]: 61.1 µM

Compound: CCOC(=O)CN(Cc1ccccc1)c1nc(Nc2cccc(OC)c2)ncc1[N+](=O)[O-]
- IC50 [1]: 27.6 µM
- IC50 [2]: > 100 µM
- IC50 [3]: > 100 µM
- IC50 [4]: 47.2 µM

Compound: CCOC(=O)CNc1nc(NC2CCN(S(C)(=O)=O)CC2)ncc1[N+](=O)[O-]
- IC50 [1]: > 100 µM
- IC50 [2]: > 100 µM
- IC50 [3]: > 100 µM
- IC50 [4]: 80.7 µM

Compound: COC(=O)CN(C)c1nc(Nc2ccc(Cl)cc2)ncc1[N+](=O)[O-]
- IC50 [1]: 49.8 µM
- IC50 [2]: 60.7 µM
- IC50 [3]: 23.5 µM
- IC50 [4]: 21.2 µM

Compound: CCOC(=O)CN(Cc1ccccc1)c1nc(NC2CCN(S(C)(=O)=O)CC2)ncc1[N+](=O)[O-]
- IC50 [1]: 57.1 µM
- IC50 [2]: > 100 µM
- IC50 [3]: > 100 µM
- IC50 [4]: 75.8 µM

Compound: COC(=O)CN(C)c1nc(Nc2cc(OC)c(OC)c(OC)c2)ncc1[N+](=O)[O-]
- IC50 [1]: 26.2 µM
- IC50 [2]: 42 µM
- IC50 [3]: > 100 µM
- IC50 [4]: 25.9 µM

Compound: O=c1[nH]cc(F)c(=O)[nH]1 [FLUOROURACIL]
- IC50 [2]: 30.4 µM

Compound: CCOC(=O)CNc1nc(Nc2cccc(OC)c2)ncc1[N+](=O)[O-]
- IC50 [1]: > 100 µM
- IC50 [2]: 35.8 µM
- IC50 [3]: 36.1 µM
- IC50 [4]: 31.3 µM

Compound: CCOC(=O)CNc1nc(Nc2ccc(Cl)cc2)ncc1[N+](=O)[O-]
- IC50 [1]: > 100 µM
- IC50 [2]: > 100 µM
- IC50 [3]: > 100 µM
- IC50 [4]: 55.5 µM

Compound: CCOC(=O)CNc1nc(NCCc2ccccc2)ncc1[N+](=O)[O-]
- IC50 [1]: 71.1 µM
- IC50 [2]: > 100 µM
- IC50 [3]: 48.2 µM
- IC50 [4]: 21.9 µM

Compound: CCOC(=O)CN(Cc1ccccc1)c1nc(NCCc2ccccc2)ncc1[N+](=O)[O-]
- IC50 [1]: 10.4 µM
- Activity [5]: 34.03%
- Activity [6]: 28.28%
- Activity [7]: 30.83%
- Activity [8]: 31.26%
- Activity [9]: 27.02%
- solubility [10]: 3 µg/mL (≈ 6.89 µM)
- Activity [11]: 4.8%
- Activity [12]: 4.91%
- Activity [13]: 28.08%
- Activity [14]: 30.91%
- Activity [15]: Dose-dependent effect
- IC50 [2]: 21 µM
- Ratio IC50 [16]: 3
- Activity [17]: 3.85%
- IC50 [3]: 87.3 µM
- IC50 [4]: 22.3 µM
- Activity [18]: 5.08%
- Activity [19]: 29.86%
- Activity [20]: 25.75%
- Activity [21]: 36.85%
- solubility [22]: 80.5 µg/mL (≈ 185 µM)
- Activity [23]: 25.46%
- Activity [24]: 31.94%

Compound: CCOC(=O)CNc1nc(Nc2ccc(OC)cc2)ncc1[N+](=O)[O-]
- IC50 [1]: > 100 µM
- IC50 [2]: > 100 µM
- IC50 [3]: > 100 µM
- IC50 [4]: 32.6 µM

Compound: CCOC(=O)CN(Cc1ccccc1)c1nc(NCc2ccccc2)ncc1[N+](=O)[O-]
- IC50 [1]: 20.9 µM
- IC50 [2]: > 100 µM
- IC50 [3]: > 100 µM
- IC50 [4]: 82.4 µM

Compound: CCOC(=O)CNc1nc(Nc2ccccc2)ncc1[N+](=O)[O-]
- IC50 [1]: > 100 µM
- IC50 [2]: > 100 µM
- IC50 [3]: > 100 µM
- IC50 [4]: 54.3 µM

Compound: COC(=O)CN(C)c1nc(NC2CCN(S(C)(=O)=O)CC2)ncc1[N+](=O)[O-]
- IC50 [1]: > 100 µM
- IC50 [2]: > 100 µM
- IC50 [3]: > 100 µM
- IC50 [4]: 59.6 µM

Compound: CCOC(=O)CN(Cc1ccccc1)c1nc(NCc2cccc(OC)c2)ncc1[N+](=O)[O-]
- IC50 [1]: 33.6 µM
- IC50 [2]: 57.4 µM
- IC50 [3]: > 100 µM
- IC50 [4]: 80.7 µM

Compound: CCOC(=O)CNc1nc(NCc2ccccc2)ncc1[N+](=O)[O-]
- IC50 [1]: > 100 µM
- IC50 [2]: 52.4 µM
- IC50 [3]: 74.4 µM
- IC50 [4]: 22.3 µM

Compound: CCOC(=O)CN(Cc1ccccc1)c1nc(Nc2ccc(Cl)cc2)ncc1[N+](=O)[O-]
- IC50 [1]: 30.9 µM
- IC50 [2]: > 100 µM
- IC50 [3]: > 100 µM
- IC50 [4]: 34.4 µM
